Assay results from ChEMBL document CHEMBL4673224, “Synthesis of 7-benzylguanosine cap-analogue conjugates for eIF4E targeted degradation” (Eur J Med Chem, 2019).
Calls of active or inactive are those of the source. No cut-off for these calls is given here.

Columns and labels:
[1] = biological target: T1, Protein cereblon/Eukaryotic translation initiation factor 4E (Homo sapiens) (UniProt P06730+Q96SW2); experiment: Protac activity at E3-liagse/eIF4E in human MDA-MB-231 cells assessed as reduction in eIF4E protein level at 25 to 200 uM after 24 to 72 hrs; assay type: cell-based; details: dose 25-200 µM, time 24-72 hrs
In short: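 MDA-MB-231 cells are grown in RPMI-1640 with 10% FBS and 1 mM glutamine at 37 °C under 5% CO2. Cells are exposed to compound at 25–200 μM for 24–72 h, and eIF4E protein level is then assessed.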

[2] = biological target: Eukaryotic translation initiation factor 4E (Homo sapiens) (UniProt P06730); experiment: Inhibition of eIF4E binding to m7GDP in immobilized resin with HEK293 lysate at 500 uM by western blot analysis based competitive binding assay; assay type: subcellular; details: time 12.0 hrs
In short: (§1)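 350 μg protein bound to m7GDP agarose for 2 h at 4 °C, washed, then exposed to compound in Buffer A overnight. Bound protein eluted in LDS buffer and probed with anti-eIF4E antibody. m7GDP is the positive control and DMSO the negative control.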

[3] = biological target: T1, Protein cereblon/Eukaryotic translation initiation factor 4E (Homo sapiens); experiment: Protac activity at E3-ligase/eIF4E in human K562 cells assessed as intracellular eIF4E degradation by Western blot analysis; assay type: cell-based
[4] = biological target: Eukaryotic translation initiation factor 4E (Homo sapiens) (UniProt P06730); experiment: Inhibition of eIF4E binding to m7GMP in immobilized resin with HEK293 lysate at 500 uM by western blot analysis based competitive binding assay; assay type: subcellular
In short: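 Cap pull-down is carried out on m7GMP agarose. HEK293 lysate is freeze-thawed thrice and cleared at 20,000 × g, and 350 μg protein is loaded for 2 h at 4 °C. After washes, the resin is incubated overnight with 500 μM compound in Buffer A (50 mM HEPES-KOH pH 7.5, 150 mM KCl). eIF4E remaining on the resin is read by anti-eIF4E western blot. m7GMP is the positive control and DMSO the negative control.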

[5] = biological target: Eukaryotic translation initiation factor 4E (Homo sapiens) (UniProt P06730); experiment: Inhibition of eIF4E binding to m7GDP in immobilized resin with HEK293 lysate by western blot analysis based competitive binding assay; assay type: subcellular; details: dose 50-500 µM; in short: as §1

T1 sequence (P06730 whole entry, looked up): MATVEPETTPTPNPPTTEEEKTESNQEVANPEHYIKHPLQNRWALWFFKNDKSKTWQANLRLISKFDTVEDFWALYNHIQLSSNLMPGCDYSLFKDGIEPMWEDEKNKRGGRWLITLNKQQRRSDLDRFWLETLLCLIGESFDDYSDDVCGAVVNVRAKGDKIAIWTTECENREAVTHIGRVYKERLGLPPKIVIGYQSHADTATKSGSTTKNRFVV
T1 sequence (Q96SW2 whole entry, looked up): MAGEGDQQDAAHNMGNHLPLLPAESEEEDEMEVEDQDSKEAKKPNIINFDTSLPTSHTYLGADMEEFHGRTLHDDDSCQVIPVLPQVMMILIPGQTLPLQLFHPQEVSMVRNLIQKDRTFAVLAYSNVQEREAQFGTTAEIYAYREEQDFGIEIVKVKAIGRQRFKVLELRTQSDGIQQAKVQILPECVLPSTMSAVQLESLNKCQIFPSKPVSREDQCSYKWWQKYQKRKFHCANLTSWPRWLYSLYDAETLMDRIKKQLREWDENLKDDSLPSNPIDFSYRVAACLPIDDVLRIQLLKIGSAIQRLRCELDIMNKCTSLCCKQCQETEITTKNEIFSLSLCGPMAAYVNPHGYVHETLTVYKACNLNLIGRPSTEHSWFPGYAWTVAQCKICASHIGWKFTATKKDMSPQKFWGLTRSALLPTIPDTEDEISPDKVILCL
Chain of Eukaryotic translation initiation factor 4E (Homo sapiens) (P06730 whole entry): as the sequence (P06730 whole entry, looked up) above

Compound | Activity [1] | inhibition [2] | Activity [3] | inhibition [4] | inhibition [5]
Nc1nc2c(c(=O)[nH]1)[n+](Cc1ccccc1)cn2[C@@H]1O[C@H](COP(=O)(O)OP(=O)(O)NCCOCCOCCOCCOCCOCCOCCOCCC(=O)Nc2cccc3c2CN(C2CCC(=O)NC2=O)C3=O)[C@@H](O)[C@H]1O (stereo partly drawn) | inactive | Active |  |  | 
Nc1nc2c(ncn2[C@@H]2O[C@H](COS(=O)(=O)NC(=O)CCC(=O)NCCCCCC(=O)Nc3cccc4c3CN(C3CCC(=O)NC3=O)C4=O)[C@@H](O)[C@H]2O)c(=O)[nH]1 (stereo partly drawn) |  |  |  | inactive | 
Cc1ncsc1-c1ccc(CNC(=O)C2C[C@H](O)CN2C(=O)[C@@H](NC(=O)CCCCCNP(=O)(O)OP(=O)(O)OC[C@H]2O[C@@H](n3cnc4c(=O)[nH]c(N)nc43)[C@H](O)[C@@H]2O)C(C)(C)C)cc1 (stereo partly drawn) |  | inactive | inactive |  | 
Nc1nc2c(ncn2[C@@H]2O[C@H](COP(=O)(O)OP(=O)(O)NCCOCCOCCOCCC(=O)Nc3cccc4c3CN(C3CCC(=O)NC3=O)C4=O)[C@@H](O)[C@H]2O)c(=O)[nH]1 (stereo partly drawn) |  | inactive | inactive |  | 
Cc1ncsc1-c1ccc(CNC(=O)C2C[C@H](O)CN2C(=O)[C@@H](NC(=O)CCCCCNP(=O)(O)OP(=O)(O)OC[C@H]2O[C@@H](n3c[n+](Cc4ccc(F)cc4)c4c(=O)[nH]c(N)nc43)[C@H](O)[C@@H]2O)C(C)(C)C)cc1 (stereo partly drawn) | inactive | Active | inactive |  | 
Cc1ncsc1-c1ccc(CNC(=O)C2C[C@H](O)CN2C(=O)[C@@H](NC(=O)CCCCCNP(=O)(O)OP(=O)(O)OC[C@H]2O[C@@H](n3c[n+](Cc4ccccc4)c4c(=O)[nH]c(N)nc43)[C@H](O)[C@@H]2O)C(C)(C)C)cc1 (stereo partly drawn) | inactive | Active | inactive |  | 
Nc1nc2c(ncn2[C@@H]2O[C@H](COP(=O)(O)OP(=O)(O)NCCOCCOCCOCCOCCOCCOCCOCCC(=O)Nc3cccc4c3CN(C3CCC(=O)NC3=O)C4=O)[C@@H](O)[C@H]2O)c(=O)[nH]1 (stereo partly drawn) |  | inactive |  |  | 
Nc1nc2c(c(=O)[nH]1)[n+](Cc1ccccc1)cn2[C@@H]1O[C@H](COS(=O)(=O)NC(=O)CCC(=O)NCCCCCC(=O)Nc2cccc3c2CN(C2CCC(=O)NC2=O)C3=O)[C@@H](O)[C@H]1O (stereo partly drawn) |  |  |  | inactive | 

Other lines, results leading:

Activity [1] | inhibition [2] | Activity [3] | inhibition [4] | inhibition [5] | Compound
inactive | Active | inactive |  |  | Nc1nc2c(c(=O)[nH]1)[n+](Cc1ccc(F)cc1)cn2[C@@H]1O[C@H](COP(=O)(O)OP(=O)(O)NCCOCCOCCOCCC(=O)Nc2cccc3c2CN(C2CCC(=O)NC2=O)C3=O)[C@@H](O)[C@H]1O (stereo partly drawn)
 |  |  | inactive |  | Nc1nc2c(c(=O)[nH]1)[n+](Cc1ccc(F)cc1)cn2[C@@H]1O[C@H](COP(=O)(O)NCCCCCC(=O)Nc2cccc3c2CN(C2CCC(=O)NC2=O)C3=O)[C@@H](O)[C@H]1O (stereo partly drawn)
inactive | Active |  |  |  | Nc1nc2c(c(=O)[nH]1)[n+](Cc1ccc(F)cc1)cn2[C@@H]1O[C@H](COP(=O)(O)OP(=O)(O)NCCCCCC(=O)Nc2cccc3c2CN(C2CCC(=O)NC2=O)C3=O)[C@@H](O)[C@H]1O (stereo partly drawn)
 |  |  | inactive |  | Nc1nc2c(c(=O)[nH]1)[n+](Cc1ccc(F)cc1)cn2[C@@H]1O[C@H](COS(=O)(=O)NC(=O)CCC(=O)NCCCCCC(=O)Nc2cccc3c2CN(C2CCC(=O)NC2=O)C3=O)[C@@H](O)[C@H]1O (stereo partly drawn)
 |  |  | inactive |  | Nc1nc2c(ncn2[C@@H]2O[C@H](COP(=O)(O)NCCCCCC(=O)Nc3cccc4c3CN(C3CCC(=O)NC3=O)C4=O)[C@@H](O)[C@H]2O)c(=O)[nH]1 (stereo partly drawn)
 | inactive |  |  |  | Nc1nc2c(ncn2[C@@H]2O[C@H](COP(=O)(O)OP(=O)(O)NCCCCCC(=O)Nc3cccc4c3CN(C3CCC(=O)NC3=O)C4=O)[C@@H](O)[C@H]2O)c(=O)[nH]1 (stereo partly drawn)
inactive | Active |  |  | Dose-dependent effect | Nc1nc2c(c(=O)[nH]1)[n+](Cc1ccccc1)cn2[C@@H]1O[C@H](COP(=O)(O)OP(=O)(O)NCCCCCC(=O)Nc2cccc3c2CN(C2CCC(=O)NC2=O)C3=O)[C@@H](O)[C@H]1O (stereo partly drawn)
 |  |  | inactive |  | Nc1nc2c(c(=O)[nH]1)[n+](Cc1ccccc1)cn2[C@@H]1O[C@H](COP(=O)(O)NCCCCCC(=O)Nc2cccc3c2CN(C2CCC(=O)NC2=O)C3=O)[C@@H](O)[C@H]1O (stereo partly drawn)
inactive | Active | inactive |  |  | Nc1nc2c(c(=O)[nH]1)[n+](Cc1ccccc1)cn2[C@@H]1O[C@H](COP(=O)(O)OP(=O)(O)NCCOCCOCCOCCC(=O)Nc2cccc3c2CN(C2CCC(=O)NC2=O)C3=O)[C@@H](O)[C@H]1O (stereo partly drawn)
inactive | Active |  |  |  | Nc1nc2c(c(=O)[nH]1)[n+](Cc1ccc(F)cc1)cn2[C@@H]1O[C@H](COP(=O)(O)OP(=O)(O)NCCOCCOCCOCCOCCOCCOCCOCCC(=O)Nc2cccc3c2CN(C2CCC(=O)NC2=O)C3=O)[C@@H](O)[C@H]1O (stereo partly drawn)
